This is an account of results in ChEMBL document CHEMBL1208680, “Synthesis and cytotoxicity screening of substituted isobenzofuranones designed from anacardic acids” (Eur J Med Chem, 2010).

The subject of test [1] is HL-60. The test is described as follows: Cytotoxicity against human HL60 cells after 72 hrs by MTT assay. The test is classed as functional, cell-based. The following applies: HL-60, 72 h. A digest of the protocol: (§1)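 Cell lines obtained from NCI, kept in RPMI 1640 with 10% FBS, 2 mM glutamine and penicillin/streptomycin at 37 °C, 5% CO2. Seeding: HL-60 0.3 × 10⁶, SF295 0.6 × 10⁵, MDA-MB435 0.1 × 10⁶ cells/mL. Compounds were added 24 h after seeding at 0.39–25.00 in 0.1% DMSO and left for 72 h. MTT at 0.5 mg/mL was added for 3 h, formazan dissolved in DMSO, absorbance read at 595 nm. IC50 by non-linear regression, triplicate, two independent experiments. Doxorubicin served as positive control.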
For orientation: Formazan colour is commonly taken as a measure of viable cells.

For the next test, the system named is SF-295. As to the kind of experiment: Cytotoxicity against human SF295 cells after 72 hrs by MTT assay. The following applies: SF-295, 72 h. Format: functional, cell-based. The essentials:
as §1

In another test the test system is PBMC. As to the kind of experiment: Cytotoxicity against human PBMC after 72 hrs by Alamar blue assay. Format: cell-based. A digest of the protocol:
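PBMC were isolated from heparinized blood of healthy donors on Histopaque-1077 and cultured in RPMI 1640 with 20% FBS plus 2% phytohaemagglutinin. Compounds were added after 24 h at 0.39–25.00 in 0.1% DMSO for 72 h. Alamar Blue was added 24 h before the end. Absorbance at 570 and 595 nm was converted to % reduced. IC50 by non-linear regression, triplicate, two independent experiments.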
(Resazurin is reduced to fluorescent resorufin, in cell work by metabolically active cells.)

The test system of the next test is MDA-MB-435. As to the kind of experiment: Cytotoxicity against human MDA-MB-435 cells after 72 hrs by MTT assay. Format: functional, cell-based. The following applies: MDA-MB-435, 72 h. The essentials: as §1
Test [2] concerns HL-60. The test is described as follows: Cytotoxicity against human HL60 cells assessed as cell viability by BrdU incorporation assay. Format: functional, cell-based. A digest of the protocol:
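HL-60 cells at 0.3 × 10⁶ cells/mL were treated for 24 h, with BrdU added for the final 3 h. Cytospin slides were stained by peroxidase immunocytochemistry with diaminobenzidine and haematoxylin counterstain. Two hundred cells per sample were scored for % BrdU-positive. Vehicle was 0.1% DMSO and the positive control doxorubicin. Mean ± S.E.M. from three independent experiments in triplicate.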

Test [3] has as its system HL-60. As to the kind of experiment: Induction of apoptosis in human HL60 cells assessed as increase in DNA strand breaks after 12 hrs by Comet assay. Format: functional, cell-based. A digest of the protocol: (§2)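 Alkaline comet assay on HL-60 cells exposed for 3, 6, 12 or 24 h. Lysis at pH 10, 4 °C, at least 1 h. Unwinding for 20 min in 300 mM NaOH/1 mM EDTA (pH >13), then electrophoresis at 0.81 V/cm for 20 min, 4 °C. Tail classes 0–4 were scored visually on 300 cells and converted to a damage index of 0–400. Vehicle was 0.1% DMSO.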

In test [4] the test system is HL-60. As to the kind of experiment: Induction of apoptosis in human HL60 cells assessed as reduction of cells in intact membrane at 6 ug/ml by AO/BE staining. Format: functional, cell-based.
The test system of test [5] is HL-60. As to the kind of experiment: Induction of apoptosis in human HL60 cells assessed as reduction in viable cells after 24 hrs. Format: functional, cell-based. The essentials:
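HL-60 cells were exposed for 24 h. Cells were stained with acridine orange and ethidium bromide (each 100 in PBS) and examined by fluorescence microscopy, 300 cells counted per point. Vehicle was 0.1% DMSO; doxorubicin was the positive control. Three independent experiments in triplicate, ANOVA with Newman-Keuls test.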

In test [6] the test system is HL-60. The test is described as follows: Induction of apoptosis in human HL60 cells assessed as increase in DNA damage by Comet assay. The test is classed as functional, cell-based. The following applies: TDE = time-dependent effect. A digest of the protocol:
as §2

For test [7], the system named is HL-60. As to the kind of experiment: Induction of apoptosis in human HL60 cells assessed as increase in DNA double strand breaks after 24 hrs by Comet assay. The test is classed as functional, cell-based. The essentials:
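Neutral comet assay on HL-60 cells treated for 24 h at 6. Electrophoresis in 100 mM Tris/300 mM sodium acetate, pH 8.5, after 60 min equilibration, then 60 min at 0.5 V/cm. Damage index was scored visually. Vehicle was 0.1% DMSO.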

For test [8], the system named is HL-60. The test is described as follows: Induction of apoptosis in human HL60 cells assessed as increase in DNA damage after 24 hrs by Comet assay. Format: functional, cell-based. A digest of the protocol:
as §2

Test [9] deals with HL-60. The test is described as follows: Induction of apoptosis in human HL60 cells assessed as reduction of cells in intact membrane at 3 ug/ml by AO/BE staining. The test is classed as functional, cell-based.

≈ marks a conversion by molar mass, not a printed value. Calls of active or inactive are those of the source. The calls are words filed in the database; no cut-off is given here.

`CCCCCCCCCCCCCCCc1cccc(OC)c1C(=O)OC`: the IC50 with HL-60 [1], in the test on SF-295, with PBMC and in the test on MDA-MB-435 was above 25 µg/mL in each case.
Take `CCCCCCCCCCCCCCC(Br)c1cccc(OC)c1C(=O)OC` (stereo unspecified): the IC50 in the test on HL-60 [1], in the test with SF-295, in the test on PBMC and with MDA-MB-435 was above 25 µg/mL each time.
For `CCCCCCCCCCCCC/C=C/c1cccc(OC)c1C(=O)OC`, the result with HL-60 [2], in the test on HL-60 [3] and with HL-60 [4] was Active. For the same molecule, the IC50 with HL-60 [1] came out at 9.96 µg/mL (≈ 26.6 µM); in the test with SF-295, 12.8 µg/mL (≈ 34.3 µM); in the test with PBMC, 19.8 µg/mL (≈ 52.9 µM); in the test with MDA-MB-435 it was 3.31 µg/mL (≈ 8.84 µM). Further, the Activity entry in the test on HL-60 [5] is “Dose-dependent effect”.
On to `CCCCCCCCCCCCCC(O)C1OC(=O)c2c(OC)cccc21` (racemic), for which the outcome in the test with HL-60 [2], in the test with HL-60 [3] and in the test on HL-60 [4] was Active. Further, the half-inhibitory concentration (IC50) is 21 µg/mL (≈ 55.8 µM) in the test on HL-60 [1], above 25 µg/mL in the test with SF-295, above 25 µg/mL in the test on PBMC and 12.3 µg/mL (≈ 32.6 µM) with MDA-MB-435.
Regarding `CCCCCCCCCCCCCC(=O)C1OC(=O)c2c(OC)cccc21` (racemic), in the test with HL-60 [2], the outcome was inactive. Further, the Activity entry in the test with HL-60 [6] was “tde”; in the test on HL-60 [8], “Dose-dependent effect”; in the test on HL-60 [5], “Dose-dependent effect”. Moreover, the IC50 in the test on HL-60 [1] is 3.24 µg/mL (≈ 8.65 µM); with SF-295 it was 10.1 µg/mL (≈ 26.9 µM); in the test on PBMC it was 14.5 µg/mL (≈ 38.7 µM); in the test on MDA-MB-435, 8.7 µg/mL (≈ 23.2 µM). The outcome with HL-60 [7], in the test on HL-60 [4] and in the test with HL-60 [9] was Active.
In the case of `COc1cccc2c1C(=O)c1c(O)c3c(c(O)c1C2=O)C[C@@](O)(C(=O)CO)C[C@@H]3O[C@H]1C[C@H](N)[C@H](O)[C@H](C)O1` [DOXORUBICIN], the results for the IC50 with SF-295 and in the test with MDA-MB-435 were 0.04 µg/mL (≈ 0.0736 µM) and 0.03 µg/mL (≈ 0.0552 µM), respectively.

Usually IC50 stands for the midpoint of a concentration-inhibition curve. High values mean weaker potency, low ones greater potency.
